ALR inh = blocks human ALR sulfhydryl oxidase activity; P55789; purified ALR, DTT oxidation, H2O2 HRP-luminol luminescence; inhibition, % (test concentration not listed); actives 3.8% (n = 290,000); AID 485317;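 active means mean replicate inhibition above about 79%, with every replicate also reaching it, limit read from the data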
Target sequence (P55789 whole entry, looked up): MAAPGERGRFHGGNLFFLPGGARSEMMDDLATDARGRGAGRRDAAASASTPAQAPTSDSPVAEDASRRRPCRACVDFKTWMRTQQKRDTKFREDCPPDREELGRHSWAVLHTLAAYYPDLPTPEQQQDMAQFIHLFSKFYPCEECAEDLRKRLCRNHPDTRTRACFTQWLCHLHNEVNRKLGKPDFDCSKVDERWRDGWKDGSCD
ATG4B inhibitor = ATG4B (human) cysteine protease inhibition. ATG4B cleavage of LC3-PLA2, NBD-HPC fluorescence, 1 h. Q9Y4P1. inhibition, % at 8.33 µM. actives 0.51% (n = 340,000). AID 504462; in the data active means inhibition above about 40%
Target sequence (Q9Y4P1 whole entry, looked up): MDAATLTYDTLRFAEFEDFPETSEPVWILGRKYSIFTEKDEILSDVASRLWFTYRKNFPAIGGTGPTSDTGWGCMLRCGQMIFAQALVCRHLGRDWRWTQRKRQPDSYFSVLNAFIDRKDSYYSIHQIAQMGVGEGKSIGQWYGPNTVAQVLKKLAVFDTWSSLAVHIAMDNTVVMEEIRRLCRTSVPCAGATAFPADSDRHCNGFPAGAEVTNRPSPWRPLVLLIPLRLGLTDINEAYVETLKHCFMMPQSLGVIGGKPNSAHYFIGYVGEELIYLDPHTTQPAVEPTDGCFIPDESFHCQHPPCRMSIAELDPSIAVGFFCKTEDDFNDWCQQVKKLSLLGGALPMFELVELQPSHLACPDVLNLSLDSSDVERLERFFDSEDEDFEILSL
UCH37 inh = blocks the human deubiquitinase UCH37. Q9Y5K5. purified proteasome/UCH37, Ub-AMC cleavage fluorescence. inhibition, % (concentration not given with the values). actives 0.33% (n = 330,000);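 active means mean inhibition over replicate wells above about 20%, limit read from the data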;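 further: 0% = compound-free wells with enzyme and 100% = wells lacking proteasome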
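Material: Human UCH37 enzyme supplied as purified proteasome complex | Schedule: 30 min preincubation with enzyme, 25 min cleavage at room temperature | Detection: AMC fluorescence 355/460 nm | Measure: % inhibition of Ub-AMC cleavage fluorescence | Controls: Wells without proteasome as full block, compound-free enzyme plus substrate as uninhibited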
Calb FLC = C. albicans growth modulation with fluconazole; growth inhibition, % (concentration not given with the values); C. albicans CaCi-2 (fluconazole-resistant clinical isolate) + fluconazole, Alamar Blue growth, 48 h; AID 1979; actives 0.57% (n = 300,000);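 active means growth inhibition above about 58% in most replicates, limit read from the data, passing the limit was not always enough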;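 further: all wells also contain fluconazole at 8 µg/ml as a sub-toxic cotreatment; 0% = median of DMSO wells and 100% = median of geldanamycin control wells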
NLRP3 yeast inh = inhibitors of NALP3 inflammasome in yeast; Yeast reconstituted NLRP3/ASC/caspase-1, beta-gal luminescence, 24 h; inhibition, % at 10 µM; actives 0.39% (n = 330,000);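 active means inhibition of 50% or more; inactive means inhibition below 50%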;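 further: plate controls were induced DMSO wells for no effect and uninduced yeast grown without galactose for full effect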
NALP1 yeast inh = NALP1 inhibition; inhibition, % at 10 µM; actives 0.61% (n = 280,000); S. cerevisiae NALP1/ASC/caspase-1 growth, X-gal OD620, 72 h; in the data active means inhibition mostly above about 24%, no sharp cut-off; inactive means mostly below about 32%
Starred values were filed as active, the others as inactive; ? = inconclusive; . = not tested or not shown. The list is not random: actives were taken first. Their share in the collection is about 4.8%.

SMILES	ALR inh	ATG4B inhibitor	UCH37 inh	Calb FLC	NLRP3 yeast inh	NALP1 yeast inh
COc1cc(/C=N/NC(=O)NC2CCCCC2)ccc1O	99*	1	.	?	-14	-7
O=C(CC(=O)NN=Cc1ccc(F)cc1)NCCc1ccccc1	.	.	3	.	.	.
CCOC(=O)C1=C(CS(=O)(=O)c2ccc(F)c(C)c2)NC(=O)NC1c1ccc(O)c(O)c1 (stereo not given)	98*	-11	2	-11	9	12
Cc1cccn2c(C=NOCc3cccc(F)c3)c(-c3ccc(Cl)cc3)nc12	.	.	-36	.	.	.
Cc1cccc(C)c1NC(=O)CN1C(=O)S/C(=C\c2cccn2C)C1=O	-5	1	2	-3	8	40*
Nc1ccc2oc(-c3ccc4nc[nH]c4c3)nc2c1	.	-2	-65	-3	4	1
O=C(NN=Cc1ccc(Cl)cc1Cl)C(=O)NC1CC1	.	.	2	.	.	.
Oc1ccc(Br)cc1-c1ccnn1-c1ccccc1	97*	0	3	-11	11	23
CCC1CCCC1=NNC(=O)CCC(=O)Nc1ccccc1Cl (stereo not given)	.	.	2	.	.	.
COc1ccc(/C(O)=C2/C(=O)C(=O)N(CCCN3CCOCC3)C2c2ccc(C(C)C)cc2)cc1 (stereo not given)	9	1	20*	1	2	10
CC(=O)C1=C(c2ccccc2)NC(=O)NC1c1ccc2c(c1)OCO2 (stereo not given)	-11	5	4	-2	29	16
O=C(CCCC(=O)c1ccccc1)Nc1ccc(O)cc1	88*	-8	1	-7	8	0
O=c1cc(CO)oc(C(Nc2ccccn2)c2ccc(C(F)(F)F)cc2)c1O (stereo not given)	5	1	1	-1	0	-7
COc1ccc(Cc2nc3ccccc3n2CC(=O)N/N=C/c2ccc(O)cc2)cc1OC	100*	-12	.	4	2	31
O=[N+]([O-])c1cc2c(cc1C=Nn1c(-c3ccccn3)n[nH]c1=S)OCO2	.	.	5	.	.	.
CC(=O)c1ccc(OCC(=O)N(C)CC(=O)Nc2ccc(N3CCOCC3)cc2)cc1	18	-10	2	.	0	.
NC(=O)c1ccsc1N	98*	.	.	-14	25	0
O=C(Nc1ccccc1Cl)ON=C(c1ccccc1)c1ccccn1	.	.	3	.	.	.
CC(C)c1c(C(=O)NN=Cc2cccs2)nnn1-c1nonc1N	.	.	10	.	.	.
COc1cc(CNCCO)cc(Br)c1OCc1ccccc1Cl	-4	3	.	2	20	25
On1ccccc1=S	92*	4	.	.	.	.
N#Cc1ccc(NC(=O)CSc2nc3[nH]c(=O)cc(O)c3s2)cc1	99*	4	5	.	21	.
O=C(NN=Cc1cccnc1)c1cc(-c2ccc(Br)cc2)nc2ccccc12	.	.	2	.	.	.
Cc1sc(-n2c(C)cc(C=Nn3cnnc3)c2C)c(C#N)c1C	.	.	6	.	.	.
COc1cc(/C=C2/NC(=O)N(Cc3ccccc3F)C2=O)ccc1O	99*	2	-2	26	24	-9
SMILES	ALR inh	ATG4B inhibitor	UCH37 inh	Calb FLC	NLRP3 yeast inh	NALP1 yeast inh
COc1ccc2[nH]cc(CCNC(=S)NC3CCCC3)c2c1	34	-4	0	-3	-4	-30
CCN(CC)C(=O)CC(c1ccc(N(C)C)cc1)c1c(OC)cc(OC)c2ccc(=O)oc12 (stereo not given)	98*	-8	2	2	8	1
CCCC(c1nnnn1Cc1ccco1)N1CCN(c2ccccc2)CC1 (stereo not given)	88*	3	5	5	-16	1
CC(=O)SC1CC(=O)N(c2ccc(C(C)(C)C)cc2)C1=O (stereo not given)	98*	4	8	-1	22	.
CC(=NNC(=O)CC1N=C(Cc2ccccc2)NNC1=O)c1ccc(Br)cc1 (stereo not given)	.	.	5	.	.	.
CCN(CC)C(=O)COc1ccc(C(C)=NNC(=O)c2ccccc2O)cc1	.	.	5	.	.	.
O=c1cc(CN2CCN(c3ccc(F)cc3)CC2)nc2sccn12	98*	3	-3	.	8	-1
Cc1sc2nc(CN3CCCCC3)nc(Cl)c2c1C	98*	-2	2	21	6	36
CCOC(=O)CC(=O)CSc1nc2c(sc(=S)n2-c2ccc(OCC)cc2)c(=O)[nH]1	96*	-3	5	-6	5	8
COc1ccc(NC(=O)CSc2nnc(C3CCCCC3)n2N)c(OC)c1	-13	-8	1	-2	0	11
CN1C2CCC1/C(=C\c1ccc(F)cc1)C(=O)/C2=C/c1ccc(F)cc1	-1	6	1	47	31	35
Cc1ccc(NC2CCCN(C(=O)CCN3CCCCO3)C2)cc1C (stereo not given)	98*	14	5	2	21	0
CCN(CC)c1ccc(NS(=O)(=O)c2ccc(OC)cc2)cc1	99*	3	3	-50	4	17
CC(=O)c1ccc(S(=O)(=O)Nc2ccc(N3CCOCC3)cc2)cc1	34	-13	1	0	4	0
COc1ccc(C=NNc2ccccc2C(=O)O)cc1	.	.	14	.	.	.
CC(=NNC(=O)c1csc2ccccc12)c1ccc(O)cc1	.	.	2	.	.	.
COc1cc(C=O)ccc1OCCCCOc1ccccc1[N+](=O)[O-]	96*	6	4	13	16	27
CC(=NNC(=O)CCC(=O)NCc1ccccc1)c1ccc([N+](=O)[O-])cc1	.	.	4	.	.	.
CC(C)NC(=O)c1onc(CSc2cccc3ccccc23)c1C(=O)O	98*	-13	2	-14	-2	-14
COc1ccc(/C=C/c2c(-c3ccc(OC)cc3)oc3ccc(-c4ccc(OC)cc4)cc23)cc1	0	1	-195	1	10	15
Nc1c(N=Nc2ccccc2F)c(=O)[nH]n1-c1ccccc1	-1	1	5	6	33	2
CC(C)(C)NC(=O)CN(C(=O)CCN1CCCc2ccccc21)C(C)(C)C	94*	10	3	-29	19	10
CCCCNC(=O)CC1N=C2c3ccccc3N=C(SCC(=O)Nc3ccccc3C)N2C1=O (stereo not given)	94*	-12	-23	1	5	-6
O=C(O)c1ccccc1NC(c1ccccc1)c1ccc2cccnc2c1O (stereo not given)	.	35	.	.	.	.
COC(=O)c1ccccc1OCC(=O)N1CCN(c2ccc(OC)cc2)CC1	88*	-15	-1	-2	29	6
O=C(CSc1nc(=O)n2ccccc2n1)Nc1cccc2ccccc12	.	3	7	30	26	.
Cc1ccsc1C=NNc1ccc(C(=O)O)cc1	.	.	12	.	.	.
Cc1[nH]c2ccccc2c1C=NNC(=O)CNC(=O)c1ccco1	.	.	9	.	.	.

Source: PubChem (several laboratories)
